Results published in ChEMBL document CHEMBL3867440, “Hernandezine, a Bisbenzylisoquinoline Alkaloid with Selective Inhibitory Activity against Multidrug-Resistance-Linked ATP-Binding Cassette Drug Transporter ABCB1” (J Nat Prod, 2016).

Legend:
Type in all cases: cell-based
[1] = biological target: T1, ATP-dependent translocase ABCB1 (Homo sapiens, UniProt P08183); assay: Inhibition of ABCB1 in human KBV1 cells assessed as potentiation of doxorubicin-induced cytotoxicity by measuring doxorubicin resistance ratio at 200 nM after 72 hrs by MTT assay relative to parental KB-3-1 cells (reference value: 34); conditions: kbv1, 72 h, 0.2 µM
Method in brief: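 Cells were kept in drug-free DMEM with 10% FCS for 7 days before assay, then plated at 5000 cells/well for 24 h. Drug at various concentrations was added with a nontoxic fixed level of modulator for 72 h, and the read-out was MTT. IC50 came from fitted curves (≥3 experiments). RR = IC50 of the resistant line / IC50 of the parental line.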

[2] = biological target: T1, ATP-dependent translocase ABCB1; assay: Inhibition of human ABCB1 transfected in HEK293 cells assessed as potentiation of doxorubicin-induced cytotoxicity by measuring doxorubicin resistance ratio at 50 nM after 72 hrs by CCK8 assay relative to parental HEK293 cells (reference value: 96); conditions: hek293, 72 h, 0.05 µM
[3] = biological target: T1, ATP-dependent translocase ABCB1; assay: Inhibition of human ABCB1-mediated efflux transfected in HEK293 cells assessed as accumulation of fluorescent dye by calcein-AM dye based FACS analysis
Method in brief: (§1)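 The HEK293 cells, transfected with human ABCB1 (parental HEK293 as control), were trypsinized and resuspended in IMDM with 5% FCS. Calcein-AM was added to 3 × 10^5 cells in 4 mL, with or without test compound (single 1 μM or a concentration series) or 3 μM tariquidar. Fluorescence was read immediately by flow cytometry. Results are the mean ± SEM of at least three experiments.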

[4] = biological target: T1, ATP-dependent translocase ABCB1; assay: Inhibition of human ABCB1-mediated efflux transfected in HEK293 cells assessed as accumulation of fluorescent dye at 1 uM by calcein-AM dye based FACS analysis; conditions: hek293, 1 µM; method in brief: as §1

T1 sequence (P08183 whole entry): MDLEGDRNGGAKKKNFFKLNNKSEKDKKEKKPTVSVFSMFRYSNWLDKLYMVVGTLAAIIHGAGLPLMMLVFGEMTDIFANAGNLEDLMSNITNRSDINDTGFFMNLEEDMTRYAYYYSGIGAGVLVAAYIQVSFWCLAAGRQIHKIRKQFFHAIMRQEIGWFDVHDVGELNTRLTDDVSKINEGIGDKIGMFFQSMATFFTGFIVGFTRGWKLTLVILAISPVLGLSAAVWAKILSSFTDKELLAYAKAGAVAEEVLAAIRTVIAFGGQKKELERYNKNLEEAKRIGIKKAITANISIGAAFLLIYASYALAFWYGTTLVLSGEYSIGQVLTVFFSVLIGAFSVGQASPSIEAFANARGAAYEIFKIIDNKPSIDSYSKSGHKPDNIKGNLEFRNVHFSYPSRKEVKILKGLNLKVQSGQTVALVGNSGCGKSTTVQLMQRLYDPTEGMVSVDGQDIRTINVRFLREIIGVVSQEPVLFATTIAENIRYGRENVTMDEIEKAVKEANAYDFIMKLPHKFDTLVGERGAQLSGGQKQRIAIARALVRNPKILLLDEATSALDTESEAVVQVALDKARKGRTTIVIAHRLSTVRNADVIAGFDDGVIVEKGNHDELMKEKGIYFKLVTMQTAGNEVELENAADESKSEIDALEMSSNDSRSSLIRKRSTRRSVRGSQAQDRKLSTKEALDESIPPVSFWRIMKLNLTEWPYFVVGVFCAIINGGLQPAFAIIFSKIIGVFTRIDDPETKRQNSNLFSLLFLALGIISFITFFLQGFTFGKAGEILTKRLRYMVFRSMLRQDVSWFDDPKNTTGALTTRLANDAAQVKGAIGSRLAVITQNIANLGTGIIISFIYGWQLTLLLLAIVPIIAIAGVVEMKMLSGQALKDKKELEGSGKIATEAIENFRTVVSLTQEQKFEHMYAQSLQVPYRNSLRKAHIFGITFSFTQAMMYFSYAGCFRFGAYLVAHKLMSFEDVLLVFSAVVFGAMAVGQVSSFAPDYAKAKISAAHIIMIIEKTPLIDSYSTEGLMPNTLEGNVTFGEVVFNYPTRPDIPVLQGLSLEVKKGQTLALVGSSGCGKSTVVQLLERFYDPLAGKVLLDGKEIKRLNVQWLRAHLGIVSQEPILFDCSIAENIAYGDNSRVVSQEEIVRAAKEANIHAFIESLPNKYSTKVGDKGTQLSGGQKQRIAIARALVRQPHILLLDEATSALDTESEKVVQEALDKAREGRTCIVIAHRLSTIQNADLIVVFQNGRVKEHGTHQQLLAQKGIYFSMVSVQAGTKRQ

`COc1ccc2cc1Oc1ccc(cc1)C[C@H]1c3cc(c(OC)cc3CCN1C)Oc1c(OC)c(OC)c(OC)c3c1[C@H](C2)N(C)CC3` [HERNANDEZINE] gave a Ratio [1] of 2, a Ratio [2] of 16 and an IC50 [3] of 0.3 µM. For the same molecule, the “inhibition (INH)” value ([3]; human, hek293) was “Dose-dependent effect” and the “inhibition (INH)” value [4] was “Active”.
